Laboratory results: ChEMBL document CHEMBL3745671, “Discovery of N-[5-(6-Chloro-3-cyano-1-methyl-1H-indol-2-yl)-pyridin-3-ylmethyl]-ethanesulfonamide, a Cortisol-Sparing CYP11B2 Inhibitor that Lowers Aldosterone in Human Subjects” (J Med Chem, 2015)
Converted amounts (≈) assume the structure as drawn.

Columns and labels:
[1] = target: T1, Cytochrome P450 11B2, mitochondrial (Homo sapiens, UniProt P19099); test: Inhibition of CYP11B2 in human […] cells assessed as decrease in […] aldosterone secretion after 24 hrs by RIA; format: cell-based
T1 sequence (P19099 whole entry): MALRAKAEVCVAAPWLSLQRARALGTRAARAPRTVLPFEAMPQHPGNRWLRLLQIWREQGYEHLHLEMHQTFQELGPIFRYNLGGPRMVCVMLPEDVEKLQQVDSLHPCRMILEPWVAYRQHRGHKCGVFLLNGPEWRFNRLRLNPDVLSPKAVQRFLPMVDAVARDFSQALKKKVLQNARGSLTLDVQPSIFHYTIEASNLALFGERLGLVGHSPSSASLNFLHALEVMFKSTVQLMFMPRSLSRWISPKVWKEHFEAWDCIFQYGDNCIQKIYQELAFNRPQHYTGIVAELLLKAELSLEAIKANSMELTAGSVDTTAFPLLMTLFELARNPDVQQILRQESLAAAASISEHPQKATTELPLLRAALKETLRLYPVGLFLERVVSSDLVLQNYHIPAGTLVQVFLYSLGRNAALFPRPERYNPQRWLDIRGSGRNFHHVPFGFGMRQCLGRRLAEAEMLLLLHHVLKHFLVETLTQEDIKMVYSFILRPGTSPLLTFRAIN

[2] = species: Homo sapiens; test: Selectivity ratio of IC50 for human recombinant CYP11B1 to IC50 for human recombinant CYP11B2
[3] = target: T2, Cytochrome P450 11B2, mitochondrial (Rattus norvegicus, UniProt P30099); test: Inhibition of recombinant rat CYP11B2 using 11-deoxycorticosterone as substrate after 2 hrs by scintillation proximity assay
T2 sequence (P30099 whole entry): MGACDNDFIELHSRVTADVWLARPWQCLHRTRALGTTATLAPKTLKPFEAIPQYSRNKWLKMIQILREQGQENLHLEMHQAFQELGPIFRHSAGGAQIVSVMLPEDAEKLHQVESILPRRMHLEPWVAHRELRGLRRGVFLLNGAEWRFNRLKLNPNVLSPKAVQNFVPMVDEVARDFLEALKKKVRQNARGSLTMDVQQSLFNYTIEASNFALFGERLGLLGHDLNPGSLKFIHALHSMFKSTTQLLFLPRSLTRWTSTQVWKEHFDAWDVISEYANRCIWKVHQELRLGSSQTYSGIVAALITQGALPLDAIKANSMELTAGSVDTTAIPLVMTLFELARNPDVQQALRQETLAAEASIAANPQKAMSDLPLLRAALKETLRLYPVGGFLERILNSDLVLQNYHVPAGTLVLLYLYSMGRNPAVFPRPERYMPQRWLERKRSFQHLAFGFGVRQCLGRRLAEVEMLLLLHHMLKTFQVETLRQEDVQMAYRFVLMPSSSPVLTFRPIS

[4] = target: T1, Cytochrome P450 11B2, mitochondrial; test: Inhibition of human recombinant CYP11B2 using 11-deoxycorticosterone as substrate after 2 hrs by scintillation proximity assay
[5] = target: T3, CYP19 (aromatase) (Homo sapiens, UniProt P11511); test: Inhibition of human CYP19 at 10 uM preincubated for 10 mins with NADPH followed by protein addition measured after 90 mins by fluorometric analysis
T3 sequence (P11511 whole entry): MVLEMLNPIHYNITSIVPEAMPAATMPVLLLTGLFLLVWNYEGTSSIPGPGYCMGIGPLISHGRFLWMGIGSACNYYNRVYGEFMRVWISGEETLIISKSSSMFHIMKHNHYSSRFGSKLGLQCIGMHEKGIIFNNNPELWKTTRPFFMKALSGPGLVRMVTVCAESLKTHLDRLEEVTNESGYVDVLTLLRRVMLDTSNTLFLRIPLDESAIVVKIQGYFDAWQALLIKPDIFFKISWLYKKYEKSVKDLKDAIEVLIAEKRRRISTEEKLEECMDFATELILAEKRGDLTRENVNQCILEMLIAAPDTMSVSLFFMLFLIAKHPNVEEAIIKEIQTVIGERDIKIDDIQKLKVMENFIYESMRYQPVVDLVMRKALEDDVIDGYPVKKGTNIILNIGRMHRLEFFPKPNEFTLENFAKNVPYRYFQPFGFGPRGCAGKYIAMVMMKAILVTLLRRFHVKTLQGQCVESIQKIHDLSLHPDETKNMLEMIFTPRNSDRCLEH

[6] = Half life in rat liver microsomes after 30 mins by LC/MS/MS analysis; format: ADME
[7] = Inhibition of CYP11B2 in cynomolgus monkey adrenal homogenates assessed as inhibition of aldosterone secretion; format: tissue-based, Macaca fascicularis
Procedure, shortened: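 Cynomolgus monkey adrenal homogenates, with 11-DOC as substrate; aldosterone secretion inhibition determined as IC50.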

[8] = species: Macaca fascicularis; test: Selectivity ratio of IC50 for cynomolgus monkey CYP11B1 to IC50 for cynomolgus monkey CYP11B2
Procedure, shortened: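 Adrenal homogenates from cynomolgus monkey (Macaca fascicularis) served as the enzyme source, with 11-DOC as substrate. CYP11B2 activity was read as aldosterone production and CYP11B1 activity as cortisol production. The value is the CYP11B1 IC50 divided by the CYP11B2 IC50.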

[9] = Half life in human liver microsomes after 30 mins by LC/MS/MS analysis; format: ADME
[10] = target: T4, Amine oxidase [flavin-containing] A (Homo sapiens, UniProt P21397); test: Inhibition of MAO-A (unknown origin)
T4 sequence (P21397 whole entry): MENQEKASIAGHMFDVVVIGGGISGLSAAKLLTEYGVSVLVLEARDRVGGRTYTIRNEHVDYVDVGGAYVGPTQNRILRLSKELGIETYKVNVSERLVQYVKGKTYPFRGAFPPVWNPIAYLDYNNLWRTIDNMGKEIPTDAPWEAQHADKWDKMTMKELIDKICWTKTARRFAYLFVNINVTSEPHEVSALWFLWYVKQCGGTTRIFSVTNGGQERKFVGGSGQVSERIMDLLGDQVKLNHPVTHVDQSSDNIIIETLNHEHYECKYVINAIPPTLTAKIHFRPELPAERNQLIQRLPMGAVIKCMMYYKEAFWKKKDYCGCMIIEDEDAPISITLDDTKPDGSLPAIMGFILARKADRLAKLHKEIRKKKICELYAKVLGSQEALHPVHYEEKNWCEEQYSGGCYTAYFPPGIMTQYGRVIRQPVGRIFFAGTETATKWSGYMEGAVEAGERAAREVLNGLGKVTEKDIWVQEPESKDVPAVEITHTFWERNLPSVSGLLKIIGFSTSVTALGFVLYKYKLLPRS

[11] = Half life in continuous angiotensin 2 infusion Sprague-Dawley rat model at 3 mg/kg, po and 1 mg/kg, iv; format: ADME, organism-based; conditions: in vivo
[12] = AUC (0 to 24 hrs) in Sprague-Dawley rat at 1 mg/kg, po; conditions: in vivo
[13] = Equilibrium solubility of the compound in buffer at pH 6.8; format: physicochemical
Procedure, shortened: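 Equilibrium solubility measured in buffer at pH 6.8.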

[14] = Oral bioavailability in continuous angiotensin 2 infusion Sprague-Dawley rat model at 3 mg/kg; format: ADME, organism-based; conditions: in vivo
Procedure, shortened: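 Male Sprague Dawley rats, 200–300 g. IV: 0.3 mg/1 mL/kg (free base) slow injection via jugular vein, n=2. Oral gavage at 1 mg/5 mL/kg or 3 mg/5 mL/kg in solution, n=3. Jugular catheter blood at 5 min (iv only), 0.25–8 h into EDTA; plasma after protein precipitation with acetonitrile containing internal standard, HPLC-MS; noncompartmental parameters.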

[15] = Clearance in continuous angiotensin-2 infusion Sprague-Dawley rat model at 3 mg/kg, po and 1 mg/kg, iv; format: ADME, organism-based; conditions: in vivo

SMILES	IC50 [1] [µM]	Ratio IC50 [2]	IC50 [3] [µM]	IC50 [4] [µM]	inhibition at 1.5 h, 10 µM [5] [%]	half-life [6] [min]	IC50 [7] [µM]	Ratio IC50 [8]	half-life [9] [min]	IC50 [10] [µM]	inhibition (INH) ([10]; human)	half-life [11] [min]	AUC(0-t) at 24 h [12] [µM·h]	solubility thermodynamic [13] [µM]	bioavailability [14] [%]	clearance [15] [mL/min/kg]
Cc1c(-c2cccnc2)[nH]c2ccccc12	0.021	27	3.9	0.003	94	–	–	–	–	–	–	–	–	–	–	–
Cn1c(-c2cccnc2)c(C#N)c2ccccc21	0.09	56	10.9	0.011	58	30	0.009	396	10	–	–	–	–	–	–	–
Cc1c(-c2cccnc2)n(C)c2ccccc12	0.009	38	–	0.0014	91	5	–	–	12	–	–	–	–	–	–	–
CCS(=O)(=O)Nc1cncc(-c2c(C#N)c3ccccc3n2C)c1	0.38	–	–	–	–	–	–	–	–	–	–	–	–	–	–	–
Cn1c(-c2cccnc2)c(C#N)c2ccc(Cl)cc21	0.004	43	8	0.0025	47	47	–	–	259	0.21	–	–	–	–	–	–
CCS(=O)(=O)Nc1cncc(-c2c(C#N)c3ccc(Cl)cc3n2C)c1	0.013	43	53.1	0.011	15	176	–	636	> 400	–	Not Active	–	–	–	–	–
CN(C)S(=O)(=O)Oc1cncc(-c2c(C#N)c3ccccc3n2C)c1	0.039	103	2	0.002	27	1	–	–	3	> 10	–	–	–	–	–	–
CCS(=O)(=O)NCc1cncc(-c2cc3ccc(Cl)nc3n2C)c1	0.007	86	–	0.0011	11	40	0.006	99	21	–	–	24	0.75	450 (≈ 164 µg/mL)	100	68
CCS(=O)(=O)NCc1cncc(-c2cc3cnc(Cl)cc3n2C)c1	0.169	21	–	0.022	–	–	–	–	–	–	–	–	–	–	–	–
